≈ marks a conversion by molar mass, not a printed value. Calls of active or inactive are those of the source. The rule behind the calls is not given here.
Legend:
Candida albicans = test: Antimicrobial activity against Candida albicans ATCC 44373 by broth microdilution method; assay type: functional
Summary of the method: (§1)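 Yeasts grown on potato dextrose agar. Inoculum was standardized by McFarland turbidity as for bacteria, into RPMI 1640 broth (M27-A2). DMSO-dissolved compound was tested in twofold dilutions from 320 to 1.25 at 35 °C for 24 h, in duplicate. MIC was the lowest concentration completely inhibiting visible growth. Fungicidal concentration was read by subculturing 20 µL from clear wells on Sabouraud dextrose agar at 35 °C.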

Candida dubliniensis = test: Antimicrobial activity against Candida dubliniensis CBS 7987 by broth microdilution method; assay type: functional; summary of the method: as §1
Nakaseomyces glabratus = test: Antimicrobial activity against Candida glabrata […] by broth microdilution method; assay type: functional; summary of the method: as §1
[1] = test system: Cryptococcus deneoformans; test: Antimicrobial activity against Cryptococcus neoformans var.neoformans serotype D ATCC 28952 by broth microdilution method; assay type: functional
Summary of the method: (§2)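 Organism grown on potato dextrose agar, with turbidity-standardized inoculum in RPMI 1640 broth (M27-A2). DMSO-dissolved compound was tested in twofold dilutions from 320 to 1.25 at 35 °C, incubated up to 72 h, in duplicate. MIC was the lowest concentration with no visible growth. Cidal concentration was read by subculturing 20 µL from clear wells on Sabouraud dextrose agar, incubated for the same period.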

Saccharomyces cerevisiae = test: Antimicrobial activity against Saccharomyces cerevisiae ATCC 2601 by broth microdilution method; assay type: functional; summary of the method: as §2
Staphylococcus aureus = test: Antimicrobial activity against Staphylococcus aureus ATCC 25923 by broth microdilution method; assay type: functional; conditions: for MBC: read-out: MFC
Summary of the method: (§3)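 Bacteria grown overnight on Mueller–Hinton agar. Colonies were suspended in saline to McFarland turbidity (about 10^8 cfu/mL), diluted 1:100 in saline, then 1:20 in Mueller–Hinton broth, giving 5 · 10^4 cfu/mL per well. DMSO-dissolved compound was tested in twofold dilutions from 320 to 1.25 at 35 °C for 24 h. MIC was the lowest concentration with no visible turbidity (M7-A4). Bactericidal concentration was read by subculturing clear wells on Mueller–Hinton agar.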

Klebsiella pneumoniae = test: Antimicrobial activity against Klebsiella pneumoniae ATCC 1003 by broth microdilution method; assay type: functional; conditions: for MBC: read-out: MFC; summary of the method: as §3
Escherichia coli = test: Antimicrobial activity against Escherichia coli ATCC 25922 by broth microdilution method; assay type: functional; summary of the method: as §3
[2] = (§4) Antimicrobial activity against Salmonella setubal ATCC 19196 by broth microdilution method; assay type: functional, Salmonella enterica subsp. enterica serovar Setubal; conditions: Salmonella enterica; summary of the method: as §3
Prototheca zopfii = test: Antimicrobial activity against Prototheca zopfii by broth microdilution method; assay type: functional; summary of the method: as §2
Pseudomonas aeruginosa = test: Antimicrobial activity against Pseudomonas aeruginosa ATCC 27853 by broth microdilution method; assay type: functional; summary of the method: as §3
Rhizopus arrhizus = test: Antimicrobial activity against Rhizopus oryzae isolate by broth microdilution method; assay type: functional
Sporothrix schenckii = test: Antimicrobial activity against Sporothrix schenckii ATCC 1146 by broth microdilution method; assay type: functional
Fusarium solani = test: Antimicrobial activity against Fusarium solani isolate by broth microdilution method; assay type: functional
Aspergillus fumigatus = test: Antimicrobial activity against Aspergillus fumigatus isolate by broth microdilution method; assay type: functional
Aspergillus flavus = test: Antimicrobial activity against Aspergillus flavus isolate by broth microdilution method; assay type: functional
Aspergillus niger = test: Antimicrobial activity against Aspergillus niger isolate by broth microdilution method; assay type: functional
Aspergillus terreus = test: Antimicrobial activity against Aspergillus terreus isolate by broth microdilution method; assay type: functional
Scedosporium boydii = test: Antimicrobial activity against Pseudallescheria boydii isolate by broth microdilution method; assay type: functional
[3] = test system: Salmonella enterica subsp. enterica serovar Setubal; test: as §4; assay type: functional; summary of the method: as §3

SMILES	MFC (Candida albicans) [µg/mL]	MIC (Candida albicans) [µg/mL]	MFC (Candida dubliniensis) [µg/mL]	MIC (Candida dubliniensis) [µg/mL]	MFC (Nakaseomyces glabratus) [µg/mL]	MIC (Nakaseomyces glabratus) [µg/mL]	MFC [1] [µg/mL]	MIC [1] [µg/mL]	MIC (Saccharomyces cerevisiae) [µg/mL]	MIC (Staphylococcus aureus) [µg/mL]	MBC (Staphylococcus aureus) [µg/mL]	MIC (Klebsiella pneumoniae) [µg/mL]	MIC (Escherichia coli) [µg/mL]	MIC [2] [µg/mL]	MIC (Prototheca zopfii) [µg/mL]	MBC (Pseudomonas aeruginosa) [µg/mL]	MIC (Pseudomonas aeruginosa) [µg/mL]	MIC (Rhizopus arrhizus) [µg/mL]	MIC (Sporothrix schenckii) [µg/mL]	MIC (Fusarium solani)	also measured
O=C(Nc1ccccc1O)c1ccoc1	320 (≈ 1570 µM)	160 (≈ 787 µM)	160 (≈ 787 µM)	80 (≈ 394 µM)	160 (≈ 787 µM)	160 (≈ 787 µM)	20 (≈ 98.4 µM)	5 (≈ 24.6 µM)	160 (≈ 787 µM)	20 (≈ 98.4 µM)	320 (≈ 1570 µM)	20 (≈ 98.4 µM)	160 (≈ 787 µM)	160 (≈ 787 µM)	40 (≈ 197 µM)	160 (≈ 787 µM)	10 (≈ 49.2 µM)	320 (≈ 1570 µM)	320 (≈ 1570 µM)	320 µg/mL (≈ 1570 µM)	MFC (Saccharomyces cerevisiae): 160 µg/mL (≈ 787 µM); MBC (Klebsiella pneumoniae): 320 µg/mL (≈ 1570 µM); MBC (Escherichia coli): 320 µg/mL (≈ 1570 µM); MBC [2]: 320 µg/mL (≈ 1570 µM); MFC (Prototheca zopfii): 80 µg/mL (≈ 394 µM); MFC (Rhizopus arrhizus): 320 µg/mL (≈ 1570 µM); MFC (Sporothrix schenckii): 320 µg/mL (≈ 1570 µM); Activity (Fusarium solani): inactive; MFC (Aspergillus fumigatus): 320 µg/mL (≈ 1570 µM); MIC (Aspergillus fumigatus): 160 µg/mL (≈ 787 µM); Activity (Aspergillus flavus): inactive; MIC (Aspergillus flavus): 320 µg/mL (≈ 1570 µM); MFC (Aspergillus niger): 320 µg/mL (≈ 1570 µM); MIC (Aspergillus niger): 320 µg/mL (≈ 1570 µM); Activity (Aspergillus terreus): inactive; MIC (Aspergillus terreus): 320 µg/mL (≈ 1570 µM); MFC (Scedosporium boydii): 160 µg/mL (≈ 787 µM); MIC (Scedosporium boydii): 160 µg/mL (≈ 787 µM)
O=C(NCCCO)c1ccoc1	160 (≈ 946 µM)	80 (≈ 473 µM)	160 (≈ 946 µM)	160 (≈ 946 µM)	160 (≈ 946 µM)	160 (≈ 946 µM)	80 (≈ 473 µM)	40 (≈ 236 µM)	320 (≈ 1890 µM)	160 (≈ 946 µM)	320 (≈ 1890 µM)	320 (≈ 1890 µM)	–	–	160 (≈ 946 µM)	160 (≈ 946 µM)	160 (≈ 946 µM)	320 (≈ 1890 µM)	320 (≈ 1890 µM)	320 µg/mL (≈ 1890 µM)	Activity (Saccharomyces cerevisiae): inactive; Activity (Klebsiella pneumoniae): inactive; Activity (Escherichia coli): inactive; Activity [3]: inactive; MFC (Prototheca zopfii): 160 µg/mL (≈ 946 µM); MFC (Rhizopus arrhizus): 320 µg/mL (≈ 1890 µM); MFC (Sporothrix schenckii): 320 µg/mL (≈ 1890 µM); MFC (Fusarium solani): 320 µg/mL (≈ 1890 µM); Activity (Aspergillus fumigatus): inactive; MIC (Aspergillus fumigatus): 320 µg/mL (≈ 1890 µM); Activity (Aspergillus flavus): inactive; Activity (Aspergillus niger): inactive; MIC (Aspergillus niger): 320 µg/mL (≈ 1890 µM); MFC (Aspergillus terreus): 320 µg/mL (≈ 1890 µM); MIC (Aspergillus terreus): 320 µg/mL (≈ 1890 µM); MFC (Scedosporium boydii): 320 µg/mL (≈ 1890 µM); MIC (Scedosporium boydii): 320 µg/mL (≈ 1890 µM)
OC(Cn1cncn1)(Cn1cncn1)c1ccc(F)cc1F [FLUCONAZOLE]	–	4 (≈ 13.1 µM)	–	2 (≈ 6.53 µM)	–	8 (≈ 26.1 µM)	–	2 (≈ 6.53 µM)	1 (≈ 3.27 µM)	–	–	–	–	–	–	–	–	–	–	–	–
C[C@@H](O)[C@H]1C(=O)N2C(C(=O)O)=C(SCCNC=N)C[C@H]12 [IMIPENEM ANHYDROUS]	–	–	–	–	–	–	–	–	–	0.06 (≈ 0.2 µM)	–	< 4	0.06 (≈ 0.2 µM)	< 4	–	–	2 (≈ 6.68 µM)	–	–	–	–
CN(C)c1ccc(CNC(=O)c2ccoc2)cc1	160 (≈ 655 µM)	80 (≈ 327 µM)	160 (≈ 655 µM)	80 (≈ 327 µM)	160 (≈ 655 µM)	80 (≈ 327 µM)	320 (≈ 1310 µM)	160 (≈ 655 µM)	160 (≈ 655 µM)	80 (≈ 327 µM)	80 (≈ 327 µM)	160 (≈ 655 µM)	160 (≈ 655 µM)	320 (≈ 1310 µM)	320 (≈ 1310 µM)	160 (≈ 655 µM)	160 (≈ 655 µM)	320 (≈ 1310 µM)	320 (≈ 1310 µM)	inactive	Activity (Saccharomyces cerevisiae): inactive; MBC (Klebsiella pneumoniae): 160 µg/mL (≈ 655 µM); Activity (Escherichia coli): inactive; MBC [2]: 320 µg/mL (≈ 1310 µM); Activity (Prototheca zopfii): inactive; Activity (Rhizopus arrhizus): inactive; Activity (Sporothrix schenckii): inactive; Activity (Aspergillus fumigatus): inactive; MIC (Aspergillus fumigatus): 320 µg/mL (≈ 1310 µM); Activity (Aspergillus flavus): inactive; MIC (Aspergillus flavus): 320 µg/mL (≈ 1310 µM); Activity (Aspergillus niger): inactive; MIC (Aspergillus niger): 320 µg/mL (≈ 1310 µM); Activity (Aspergillus terreus): inactive; MFC (Scedosporium boydii): 320 µg/mL (≈ 1310 µM); MIC (Scedosporium boydii): 40 µg/mL (≈ 164 µM)
